We go through 15 molecules from ChEMBL document CHEMBL4334522, “Optimization Strategy of Novel Peptide-Based Michael Acceptors for the Treatment of Human African Trypanosomiasis” (J Med Chem, 2019).

pEC50, pKi: −log10 of the molar value. Activity calls are given as the source filed them. The rule behind the calls is not given here.

Assay [1] addresses Rhodesain (Trypanosoma brucei rhodesiense) (UniProt Q95PM0). In words: Inhibition of Trypanosoma brucei rhodesiense rhodesain expressed in Pichia pastoris assessed as first-order rate constant measured for 30 mins using Cbz-Phe-Arg-AMC as substrate by fluorescence assay. A digest of the protocol: (§1)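 Continuous rhodesain assay using 7 inhibitor concentrations spanning minimal to full inhibition, with 10 µM Cbz-Phe-Arg-AMC. Buffer: 50 mM sodium acetate pH 5.5, 5 mM EDTA, 200 mM NaCl, 0.005% Brij 35; enzyme buffer had 5 mM DTT instead. Read at room temperature for 30 min, ex 380/em 460 nm. kobs came from fitting progress curves to F = A(1−exp(−kobs·t)) + B. Fitting kobs against [I] hyperbolically gave kinac and Kiapp. Kiapp was corrected by (1+[S]/Km) with Km 0.9 µM, and k2nd = kinac/Ki. Each assay was run twice in duplicate.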

The target is the same in assay [2]. In words: Irreversible inhibition of Trypanosoma brucei rhodesiense rhodesain expressed in Pichia pastoris at 0.005 to 0.5 nM measured for 30 mins using Cbz-Phe-Arg-AMC as substrate by fluorescence assay. The method, boiled down:
as §1

Assay [3] addresses T1, Procathepsin L (Homo sapiens, UniProt P07711). The assay can be described thus: Inhibition of human Cathepsin L assessed as inhibition constant using Cbz-Phe-Arg-AMC as substrate by fluorescence assay.
Target sequence in this assay (P07711 whole entry): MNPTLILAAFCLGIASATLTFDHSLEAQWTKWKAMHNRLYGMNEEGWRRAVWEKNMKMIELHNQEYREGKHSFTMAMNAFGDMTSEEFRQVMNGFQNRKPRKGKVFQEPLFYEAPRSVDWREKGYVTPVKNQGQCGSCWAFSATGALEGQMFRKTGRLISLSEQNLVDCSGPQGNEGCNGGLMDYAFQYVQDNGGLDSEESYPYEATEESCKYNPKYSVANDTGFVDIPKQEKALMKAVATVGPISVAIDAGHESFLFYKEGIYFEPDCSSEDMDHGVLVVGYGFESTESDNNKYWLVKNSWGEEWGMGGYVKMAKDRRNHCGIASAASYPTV
In assay [4] the target is Rhodesain (Trypanosoma brucei rhodesiense) (UniProt Q95PM0). The assay can be described thus: Inhibition of Trypanosoma brucei rhodesiense rhodesain expressed in Pichia pastoris at 50 uM measured for 30 mins using Cbz-Phe-Arg-AMC as substrate by fluorescence assay relative to control. A digest of the protocol: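 Recombinant rhodesain screened with inhibitor at 50 µM against an equivalent DMSO negative control. AMC release from 10 µM Cbz-Phe-Arg-AMC was followed continuously for 30 min.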

Assay [5] has as its target T1, Procathepsin L. The assay can be described thus: Inhibition of human Cathepsin L assessed as second order rate constant obtained from ratio of Kinact to Ki using Cbz-Phe-Arg-AMC as substrate by fluorescence assay.
Target sequence in this assay (P07711 114-333 limits assumed): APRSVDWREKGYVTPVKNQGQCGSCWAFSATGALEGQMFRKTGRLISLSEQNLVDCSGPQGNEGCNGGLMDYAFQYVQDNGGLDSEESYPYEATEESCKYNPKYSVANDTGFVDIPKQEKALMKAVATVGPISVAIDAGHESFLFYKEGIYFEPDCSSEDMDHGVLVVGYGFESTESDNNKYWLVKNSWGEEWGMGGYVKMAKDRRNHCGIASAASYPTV
The target in assay [6] is Rhodesain (Trypanosoma brucei rhodesiense) (UniProt Q95PM0). The assay can be described thus: Inhibition of Trypanosoma brucei rhodesiense rhodesain expressed in Pichia pastoris assessed as second order rate constant obtained from ratio of Kinact to Ki measured for 30 mins using Cbz-Phe-Arg-AMC as substrate by fluorescence assay. The method, boiled down:
as §1

Assay [7] has as its target Rhodesain (Trypanosoma brucei rhodesiense, UniProt Q95PM0). In words: Inhibition of Trypanosoma brucei rhodesiense rhodesain expressed in Pichia pastoris assessed as inhibition constant measured for 30 mins using Cbz-Phe-Arg-AMC as substrate by fluorescence assay. A digest of the protocol:
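Recombinant rhodesain, continuous fluorimetric assay with Cbz-Phe-Arg-AMC at 10 µM, ex 380/em 460 nm, read 30 min at room temperature. Buffer: 50 mM sodium acetate pH 5.5, 5 mM EDTA, 200 mM NaCl, 0.005% Brij 35; enzyme buffer has 5 mM DTT. Seven inhibitor concentrations. kobs from progress-curve fits, hyperbolic fit gives Kiapp, corrected with Km 0.9 µM to Ki. Two independent assays in duplicate.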

Assay [8] concerns the target T1, Procathepsin L. The assay can be described thus: Inhibition of human Cathepsin L assessed as first-order rate constant using Cbz-Phe-Arg-AMC as substrate by fluorescence assay.
Target sequence in this assay (P07711 114-333 limits assumed): as above
For assay [9], the system named is Trypanosoma brucei brucei. In words: Antitrypanosomal activity against blood stage form of Trypanosoma brucei brucei 449 incubated for 24 hrs by ATPlite assay. It counts as functional, organism-based. To be noted: Trypanosoma brucei, 449, 24 h. A digest of the protocol: (§2)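 Bloodstream-form T. b. brucei 449 (Lister 427 descendant) cultured in HMI-9 with 10% FCS, penicillin/streptomycin and 0.2 µg/mL phleomycin at 37°C, 5% CO2. Cells seeded at 2500 cells/mL. Compounds from 5 mM stocks were serially diluted 1:2 to give 16.7 µM to 32.5 nM final. Controls: 0.3% DMSO (negative) and 10% DMSO (positive). Incubated 24 h or 48 h, in two separate triplicates. Viability read by ATPlite luminescence; EC50 taken from dose-response curves.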
Background: Cellular ATP, detected with luciferase, serves as a proxy for viable cell number.

The subject of assay [10] is Trypanosoma brucei brucei. The assay can be described thus: Antitrypanosomal activity against blood stage form of Trypanosoma brucei brucei 449 incubated for 48 hrs by ATPlite assay. To be noted: Trypanosoma brucei, 449, 48 h. Type of assay: functional, organism-based. The method, boiled down: as §2

Rhodesain, sequence (Q95PM0 whole entry): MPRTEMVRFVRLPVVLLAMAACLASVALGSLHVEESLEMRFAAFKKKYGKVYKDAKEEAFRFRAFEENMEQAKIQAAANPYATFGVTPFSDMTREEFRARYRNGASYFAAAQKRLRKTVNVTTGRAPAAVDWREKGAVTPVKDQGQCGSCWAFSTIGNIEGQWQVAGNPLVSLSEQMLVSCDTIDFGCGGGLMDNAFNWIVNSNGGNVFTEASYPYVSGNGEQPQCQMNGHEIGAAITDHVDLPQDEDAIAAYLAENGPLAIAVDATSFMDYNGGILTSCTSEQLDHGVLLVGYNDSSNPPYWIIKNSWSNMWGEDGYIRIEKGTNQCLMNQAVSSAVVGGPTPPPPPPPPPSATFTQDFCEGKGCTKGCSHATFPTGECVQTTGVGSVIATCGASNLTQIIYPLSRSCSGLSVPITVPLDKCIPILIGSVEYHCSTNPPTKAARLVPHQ
Rhodesain (Trypanosoma brucei rhodesiense), sequence (Q95PM0 1-450): as the sequence (Q95PM0 whole entry) above

For orientation: inhibition means the change of the read-out against control, counted positive when it falls. A word on the pKi: it is −log10 of the Ki, conventionally taken in molar units. What is called pEC50 is −log10 of the EC50, conventionally taken in molar units. Read a low pEC50 as a high EC50. As to `CC(=O)/C=C/[C@H](CCc1ccccc1)NC(=O)[C@H](Cc1ccccc1)NC(=O)c1ccc(F)cc1`, the Kinact was 0.0009 min⁻¹ in assay [1] and 0.0018 min⁻¹ in [8]. Moreover, the inhibition entry in [2] is “Active”. For the same molecule, the results for the pKi in assay [3] and in [7] were 8.82 and 11.96, respectively. In assay [4], this molecule returned an inhibition of 85 to 100%. For the same molecule, the figures for the K in [5] and in assay [6] were 1230 ×10³ /M/min and 881000 ×10³ /M/min, respectively. Moreover, the pEC50 in assay [9] was 5.29; in assay [10] it was 5.44.
As for `CC(=O)/C=C/[C@H](CCc1ccccc1)NC(=O)[C@H](Cc1ccccc1)NC(=O)c1ccc2c(c1)OCO2`, the figures for the Kinact in assay [1] and in assay [8] were 0.0005 min⁻¹ and 0.0016 min⁻¹, respectively. Moreover, the pKi in assay [3] is 7.99; in [7], 10.47. This molecule yielded an inhibition in assay [4] of 85 to 100%. Besides, the figures for the K in assay [5] and in [6] were 157 ×10³ /M/min and 15300 ×10³ /M/min, respectively. For the same molecule, the figures for the pEC50 in assay [9] and in assay [10] were 5.30 and 5.43, respectively.
Turning to `CCC(=O)/C=C/[C@H](CCc1ccccc1)NC(=O)[C@H](Cc1ccccc1)NC(=O)OCc1ccccc1`, the Kinact in assay [1] was found to be 0.00082 min⁻¹; in assay [8], 0.0071 min⁻¹. Moreover, the pKi in assay [3] is 6.97; in assay [7], 9.30. In assay [4], this molecule came in with an inhibition of 85 to 100%. In addition, the K in assay [5] came out at 67 ×10³ /M/min; in [6], 1800 ×10³ /M/min.
Take `CC(=O)/C=C/[C@H](CCc1ccccc1)NC(=O)[C@H](Cc1ccccc1)NC(=O)N1CCOCC1`: the Kinact in [1] is 0.00049 min⁻¹; in assay [8] it was 0.0039 min⁻¹. For the same molecule, the pKi was 6.76 in assay [3] and 8.51 in [7]. Besides, in [4], the inhibition is 85 to 100%. Moreover, the K in [5] turned out to be 23 ×10³ /M/min; in assay [6] it was 157 ×10³ /M/min.
Regarding `CC(=O)/C=C/[C@H](CCc1ccccc1)NC(=O)[C@H](Cc1ccccc1)NC(=O)c1c(F)cccc1F`, the figures for the Kinact in assay [1] and in assay [8] were 0.0012 min⁻¹ and 0.002 min⁻¹, respectively. In addition, the negative-log Ki (pKi) in assay [3] was 6.64; in assay [7], 11.12. Besides, the inhibition in assay [4] was 85 to 100%. Also, the K in [5] turned out to be 8.9 ×10³ /M/min; in assay [6], 151000 ×10³ /M/min.
With `CC(=O)/C=C/[C@H](CCc1ccccc1)NC(=O)[C@H](CCc1ccccc1)NC(=O)OCc1ccccc1`, the results for the Kinact in assay [1] and in assay [8] were 0.00072 min⁻¹ and 0.0056 min⁻¹, respectively. For the same molecule, the pKi is 6.34 in assay [3] and 8.26 in assay [7]. The inhibition in assay [4] was in the range of 85 to 100%. Further, the K in assay [5] is 12 ×10³ /M/min; in [6], 137 ×10³ /M/min. For the same molecule, the negative-log EC50 (pEC50) in [9] is 6.26; in assay [10] it was 6.36.
For `CC(=O)/C=C/[C@H](CCc1ccccc1)NC(=O)[C@H](Cc1ccccc1)NC(=O)c1ccc(Cl)cc1`, the values for the Kinact in assay [1] and in [8] were 0.0008 min⁻¹ and 0.0018 min⁻¹, respectively. For the same molecule, the pKi in assay [3] is 9.22; in assay [7] it was 10.54. Also, in assay [4], the inhibition was 85 to 100%. Further, the K in [5] was determined as 3030 ×10³ /M/min; in assay [6] it was 29300 ×10³ /M/min. Besides, the pEC50 was 5.32 in [9] and 5.49 in [10].
For the molecule `CC(=O)/C=C/[C@H](CCc1ccccc1)NC(=O)[C@H](Cc1ccccc1)NC(=O)c1ccccc1F`, the Kinact in [1] amounted to 0.0006 min⁻¹; in [8], 0.0011 min⁻¹. The pKi in assay [3] was 8.28; in assay [7], 11.52. The inhibition in [4] was 85 to 100%. Moreover, the values for the K in [5] and in [6] were 313 ×10³ /M/min and 230000 ×10³ /M/min, respectively.
Regarding `CC(=O)/C=C/[C@H](CCc1ccccc1)NC(=O)[C@H](Cc1ccccc1)NC(=O)c1ccc2c(c1)OCCO2`, the values for the Kinact in [1] and in [8] were 0.0043 min⁻¹ and 0.0076 min⁻¹, respectively. For the same molecule, the pKi is 7.11 in assay [3] and 9.13 in assay [7]. In assay [4], this molecule returned an inhibition of 85 to 100%. The K in [5] stood at 102 ×10³ /M/min; in [6] it was 7200 ×10³ /M/min.
Turning to `CC(=O)/C=C/[C@H](CCc1ccccc1)NC(=O)[C@H](Cc1ccccc1)NC(=O)c1cccc(F)c1`, the Kinact was 0.0032 min⁻¹ in assay [1] and 0.0019 min⁻¹ in assay [8]. Moreover, the negative-log Ki (pKi) in [3] is 7.33; in assay [7], 10.64. The same molecule came in with an inhibition in assay [4] of 85 to 100%. Further, the K stood at 41 ×10³ /M/min in [5] and 149000 ×10³ /M/min in [6].
On to `CC(=O)/C=C/[C@H](CCc1ccccc1)NC(=O)[C@H](Cc1ccccc1)NC(=O)N1CCN(C)CC1`, for which the Kinact in [1] is 0.00042 min⁻¹; in assay [8] it was 0.0047 min⁻¹. The values for the pKi in assay [3] and in [7] were 6.80 and 8.74, respectively. In addition, in [4], the inhibition lay in the range of 85 to 100%. The K in assay [5] stood at 31 ×10³ /M/min; in [6], 266 ×10³ /M/min.
As to `CC(=O)/C=C/[C@H](CCc1ccccc1)NC(=O)[C@H](Cc1ccccc1)NC(=O)c1cc(F)cc(F)c1`, the Kinact in assay [1] is 0.0016 min⁻¹; in assay [8], 0.0022 min⁻¹. In addition, the pKi in assay [3] is 7.83; in [7] it was 10.82. The molecule further yielded an inhibition in assay [4] of 85 to 100%. Besides, the K was 156 ×10³ /M/min in assay [5] and 113000 ×10³ /M/min in assay [6]. Besides, the pEC50 in assay [9] is 5.40; in assay [10], 5.47.
As for `CC(=O)/C=C/[C@H](CCc1ccccc1)NC(=O)[C@H](Cc1ccccc1)NC(=O)c1ccc(F)cc1F`, the results for the Kinact in assay [1] and in assay [8] were 7e-05 min⁻¹ and 0.0015 min⁻¹, respectively. Also, the pKi in [3] is 7.46; in assay [7], 12.22. The inhibition in assay [4] fell in the range of 85 to 100%. The K was 52 ×10³ /M/min in [5] and 107000 ×10³ /M/min in [6]. For the same molecule, the pEC50 is 6.13 in assay [9] and 6.17 in [10].
Regarding `CC(=O)/C=C/[C@H](CCc1ccccc1)NC(=O)[C@H](Cc1ccccc1)NC(=O)Cc1ccc2c(c1)OCO2`, the Kinact worked out at 0.00085 min⁻¹ in assay [1] and 0.0053 min⁻¹ in assay [8]. Besides, the negative-log Ki (pKi) was 7.04 in assay [3] and 8.68 in [7]. In assay [4], this molecule had an inhibition of 85 to 100%. In addition, the results for the K in assay [5] and in assay [6] were 59 ×10³ /M/min and 435 ×10³ /M/min, respectively.
Turning to `CC(=O)/C=C/[C@H](CCc1ccccc1)NC(=O)[C@H](Cc1ccccc1)NC(=O)c1ccc(C(F)(F)F)cc1`, the results for the Kinact in assay [1] and in assay [8] were 0.00075 min⁻¹ and 0.0015 min⁻¹, respectively. For the same molecule, the pKi in [3] is 8.39; in assay [7] it was 11.36. The same molecule showed an inhibition in [4] of 85 to 100%. For the same molecule, the K stood at 380 ×10³ /M/min in [5] and 175000 ×10³ /M/min in assay [6].
